From ChEMBL document CHEMBL1123588, “Synthesis and antisecretory and antiulcer activities of derivatives and analogues of 2-(2-pyridyl)tetrahydrothiophene-2-carbothioamide” (1987)

What was measured:
Rattus norvegicus [1] = organism: Rattus norvegicus; assay: Antisecretory activity against histamine stimulated gastric acid secretion in Shay rats expressed as ED50; assay type: functional; conditions: Stomach
How it was run: (§1)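 Histamine-stimulated Shay rats: females (OFA, 150–175 g, n=6/group), fasted 24 h. Oral dosing in 10% gum arabic, 1 h pre-histamine (100 mg/kg sc), promethazine 10 mg/kg ip pretreatment. Pylorus ligation under chloral hydrate; 2 h gastric juice titrated with 0.1 N NaOH. Lower doses tested when 30 mg/kg gave >80% inhibition; ED50 from regression line.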

Rattus norvegicus [2] = assay: Antisecretory activity against histamine stimulated gastric acid secretion in Shay rats by peroral administration of 30 mg /kg was determined; assay type: functional; conditions: Stomach, po
How it was run: (§2)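 Female OFA rats, 150–175 g, six per group, fasted 24 h with water allowed. Dose given orally in 10% gum arabic (5 mL/kg) 1 h before histamine 100 mg/kg sc. Promethazine 10 mg/kg ip 30 min before histamine; pylorus ligated under chloral hydrate 30 min after. Juice collected 2 h, titrated with 0.1 N NaOH. Acid output compared with controls by Student's t test.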

Rattus norvegicus [3] = assay: Antiulcer activity against restraint-induced gastric erosions in rats, following 100 mg/kg p.o. administration.; assay type: functional, Stomach; conditions: route oral
How it was run: (§3)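 Restraint-stress erosions (Rossi): female OFA rats, 150–175 g, six per group, fasted 24 h. Oral dose in 10% gum arabic (5 mL/kg) 1 h before restraint in wire-netting cages. Rats killed 24 h later and gastric mucosal erosions assessed. A rat counted protected with no erosion; read-out is % protected rats.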

Rattus norvegicus [4] = organism: Rattus norvegicus; assay: Antisecretory activity against histamine stimulated gastric acid secretion in Shay rats expressed as ED50; value ranges from (0.1-2.2); assay type: functional; conditions: Stomach; how it was run: as §1
Rattus norvegicus [5] = assay: Antiulcer activity by protection of restraint-induced gastric erosions in rats, by using the technique of Rossi was determined at peroral dose of 4.5 mg/kg; assay type: functional, Stomach; conditions: route oral; how it was run: as §3
Rattus norvegicus [6] = assay: Antisecretory activity against histamine stimulated gastric acid secretion in Shay rats by peroral administration of 30 mg /kg was determined: activity not statistically significant; assay type: functional; conditions: Stomach, po; how it was run: as §2
Rattus norvegicus [7] = organism: Rattus norvegicus; assay: Antisecretory activity against histamine stimulated gastric acid secretion in Shay rats expressed as ED50 value ranges from (2.7-12.3); assay type: functional; conditions: Stomach; how it was run: as §1
Rattus norvegicus [8] = assay: Antiulcer activity by protection of restraint-induced gastric erosions in rats, by using the technique of Rossi was determined at peroral dose of 10 mg/kg; assay type: functional, Stomach; conditions: route oral; how it was run: as §3
Rattus norvegicus [9] = assay: Antiulcer activity by protection of restraint-induced gastric erosions in rats, by using the technique of Rossi was determined at peroral dose of 5 mg/kg; assay type: functional, Stomach; conditions: route oral; how it was run: as §3
Rattus norvegicus [10] = organism: Rattus norvegicus; assay: Antisecretory activity against histamine stimulated gastric acid secretion in Shay rats expressed as ED50; value ranges from (1.0-6.5); assay type: functional; conditions: Stomach; how it was run: as §1
Rattus norvegicus [11] = organism: Rattus norvegicus; assay: animal or person; conditions: Stomach
Rattus norvegicus [12] = organism: Rattus norvegicus; assay: Antisecretory activity against histamine stimulated gastric acid secretion in Shay rats expressed as ED50 value ranges from (1.7-17.4); assay type: functional; conditions: Stomach; how it was run: as §1
Rattus norvegicus [13] = assay: Antisecretory activity against histamine stimulated gastric acid secretion in Shay rats by peroral administration of 30 mg /kg was determined :activity not statistically significant; assay type: functional; conditions: Stomach, po; how it was run: as §2
Rattus norvegicus [14] = organism: Rattus norvegicus; assay: Antisecretory activity against histamine stimulated gastric acid secretion in Shay rats expressed as ED50 value ranges from (0.6-3.8); assay type: functional; conditions: Stomach; how it was run: as §1
Rattus norvegicus [15] = organism: Rattus norvegicus; assay: Antisecretory activity against histamine stimulated gastric acid secretion in Shay rats expressed as ED50 value ranges from (1.3-7.1); assay type: functional; conditions: Stomach; how it was run: as §1
Rattus norvegicus [16] = organism: Rattus norvegicus; assay: Antisecretory activity against histamine stimulated gastric acid secretion in Shay rats expressed as ED50 value ranges from (2.5-12.1); assay type: functional; conditions: Stomach; how it was run: as §1
Rattus norvegicus [17] = assay: Antiulcer activity by protection of restraint-induced gastric erosions in rats, by using the technique of Rossi was determined at peroral dose of 30 mg/kg; assay type: functional, Stomach; conditions: route oral; how it was run: as §3
Rattus norvegicus [18] = organism: Rattus norvegicus; assay: Antiulcer activity against histamine stimulated gastric acid secretion in Shay rats expressed as ED50; assay type: functional; conditions: Stomach
Rattus norvegicus [19] = organism: Rattus norvegicus; assay: Antisecretory activity against histamine stimulated gastric acid secretion in Shay rats expressed as ED50 value ranges from (0.1-1.3); assay type: functional; conditions: Stomach; how it was run: as §1
Rattus norvegicus [20] = organism: Rattus norvegicus; assay: Antisecretory activity against histamine stimulated gastric acid secretion in Shay rats expressed as ED50 value ranges from (1-2.6); assay type: functional; conditions: Stomach; how it was run: as §1
Rattus norvegicus [21] = organism: Rattus norvegicus; assay: Antisecretory activity against histamine stimulated gastric acid secretion in Shay rats expressed as ED50 value ranges from (0.8-2.8); assay type: functional; conditions: Stomach; how it was run: as §1
Rattus norvegicus [22] = organism: Rattus norvegicus; assay: Antisecretory activity against histamine stimulated gastric acid secretion in Shay rats expressed as ED50; value ranges from (0.5-2); assay type: functional; conditions: Stomach; how it was run: as §1
Rattus norvegicus [23] = organism: Rattus norvegicus; assay: Antiulcer activity by protection of restraint-induced gastric erosions in rats, by using the technique of Rossi was determined at peroral dose of; assay type: functional, Stomach; how it was run: as §3
Rattus norvegicus [24] = organism: Rattus norvegicus; assay: Antisecretory activity against histamine stimulated gastric acid secretion in Shay rats expressed as ED50; value ranges from(0.5-22.3).; assay type: functional; conditions: Stomach; how it was run: as §1

CCCCCCC/N=C(\S)C1(c2ccccn2)CCCS1 (centres undefined)
ED50 (Rattus norvegicus [1]): > 30 mg/kg | inhibition in vivo at 30 mg/kg (Rattus norvegicus [2]): 0% | Protection (Rattus norvegicus [3]): 33%

C/N=C(\S)C1(c2ccccn2)CCCO1 (centres undefined)
ED50 (Rattus norvegicus [4]): 0.5 mg/kg | Protection (Rattus norvegicus [5]): 66%

OCC/N=C(\S)C1(c2ccccn2)CCCS1 (centres undefined)
ED50 (Rattus norvegicus [1]): > 30 mg/kg | inhibition in vivo at 30 mg/kg (Rattus norvegicus [6]): 25% | Protection (Rattus norvegicus [3]): 16%

S=C(NCc1ccccc1)C1(c2ccccn2)CCCS1 (centres undefined)
ED50 (Rattus norvegicus [1]): ≤ 30 mg/kg | inhibition in vivo at 30 mg/kg (Rattus norvegicus [2]): 58% | Protection (Rattus norvegicus [3]): 100%

CN(C)C(=S)C1(c2ccccn2)CCCS1 (centres undefined)
ED50 (Rattus norvegicus [1]): < 30 mg/kg | inhibition in vivo at 30 mg/kg (Rattus norvegicus [2]): 74% | Protection (Rattus norvegicus [3]): 83%

C/N=C(\S)C1(c2ccc(C)cn2)CCCS1 (centres undefined)
ED50 (Rattus norvegicus [7]): 5.7 mg/kg | Protection (Rattus norvegicus [8]): 60%

C/N=C(\S)C1(c2ccccn2)SCCCS1
ED50 (Rattus norvegicus [1]): 5.7 mg/kg | Protection (Rattus norvegicus [8]): 50%

C/N=C(\S)C1(c2ccccn2)OCCCS1 (centres undefined)
ED50 (Rattus norvegicus [1]): 1.6 mg/kg | Protection (Rattus norvegicus [9]): 50%

S=C(N1CCOCC1)C1(c2ccccn2)CCCS1 (centres undefined)
ED50 (Rattus norvegicus [1]): ≤ 30 mg/kg | inhibition in vivo at 30 mg/kg (Rattus norvegicus [2]): 54% | Protection (Rattus norvegicus [3]): 83%

C/N=C(\S)C1(c2ccccn2)CCCCS1 (centres undefined)
ED50 (Rattus norvegicus [10]): 2.6 mg/kg | Protection (Rattus norvegicus [8]): 100%

N/N=C(\S)C1(c2ccccn2)CCCS1 (centres undefined)
ED50 (Rattus norvegicus [1]): > 30 mg/kg | inhibition in vivo at 30 mg/kg (Rattus norvegicus [6]): 0% | Protection (Rattus norvegicus [3]): 0%

C/N=C(\S)C1(c2cccnn2)CCCS1 (centres undefined)
Protection (Rattus norvegicus [3]): 100%

CN/C(=N\CCSCc1nc[nH]c1C)NC#N [CIMETIDINE]
Protection (Rattus norvegicus [3]): 50% | ED50 (Rattus norvegicus [11]): 30 mg/kg

N=C(S)C(c1ccccc1)c1ccccn1 (centres undefined)
ED50 (Rattus norvegicus [12]): 5.5 mg/kg

S=C(N1CCCCC1)C1(c2ccccn2)CCCS1 (centres undefined)
inhibition in vivo at 30 mg/kg (Rattus norvegicus [6]): 30% | Protection (Rattus norvegicus [3]): 83%

S=C(Nc1ccccc1)C1(c2ccccn2)CCCS1 (centres undefined)
ED50 (Rattus norvegicus [1]): > 30 mg/kg | inhibition in vivo at 30 mg/kg (Rattus norvegicus [13]): 0%

C/N=C(\S)C1(c2cccnc2)CCCS1 (centres undefined)
ED50 (Rattus norvegicus [1]): ≥ 30 mg/kg | inhibition in vivo at 30 mg/kg (Rattus norvegicus [2]): 49% | Protection (Rattus norvegicus [3]): 100%

CCCCc1ccnc(C2(/C(S)=N/C)CCCS2)c1 (centres undefined)
ED50 (Rattus norvegicus [1]): < 30 mg/kg | inhibition in vivo at 30 mg/kg (Rattus norvegicus [2]): 78% | Protection (Rattus norvegicus [3]): 100%

Cc1cnc2c(c1)CCCC2C(N)=S (centres undefined) [TIQUINAMIDE]
ED50 (Rattus norvegicus [14]): 1.6 mg/kg

CN1CCN(C(=S)C2(c3ccccn3)CCCS2)CC1 (centres undefined)
ED50 (Rattus norvegicus [1]): > 30 mg/kg | inhibition in vivo at 30 mg/kg (Rattus norvegicus [6]): 8% | Protection (Rattus norvegicus [3]): 0%

C/N=C(\S)C1(c2ccc3ccccc3n2)CCCS1 (centres undefined)
ED50 (Rattus norvegicus [15]): 3 mg/kg | Protection (Rattus norvegicus [3]): 100%

C=CCNC(=S)C1(c2ccccn2)CCCS1 (centres undefined)
ED50 (Rattus norvegicus [1]): > 30 mg/kg | inhibition in vivo at 30 mg/kg (Rattus norvegicus [6]): 20% | Protection (Rattus norvegicus [3]): 0%

CCCC/N=C(\S)C1(c2ccccn2)CCCS1 (centres undefined)
ED50 (Rattus norvegicus [16]): 5.5 mg/kg | Protection (Rattus norvegicus [17]): 100%

CNC(=S)C1(c2ccccn2)CCCS1 (centres undefined) [PICARTAMIDE]
ED50 (Rattus norvegicus [18]): 5.9 mg/kg | ED50 (Rattus norvegicus [19]): 0.4 mg/kg | Protection (Rattus norvegicus [5]): 50%

CC/N=C(\S)C1(c2ccccn2)CCCS1 (centres undefined)
Protection (Rattus norvegicus [8]): 50% | ED50 (Rattus norvegicus [20]): 1.6 mg/kg

CNC(=S)C1(c2cccc(C)n2)CCCS1 (centres undefined) [LUCARTAMIDE]
ED50 (Rattus norvegicus [21]): 1.5 mg/kg | Protection (Rattus norvegicus [8]): 50%

CN(C)CCC/N=C(\S)C1(c2ccccn2)CCCS1 (centres undefined)
ED50 (Rattus norvegicus [1]): > 30 mg/kg | inhibition in vivo at 30 mg/kg (Rattus norvegicus [6]): 0% | Protection (Rattus norvegicus [3]): 0%

C/N=C(\S)C1(c2cc(C)ccn2)CCCS1 (centres undefined)
ED50 (Rattus norvegicus [22]): 1 mg/kg | Protection (Rattus norvegicus [8]): 83%

CCCCCCCCCCCC/N=C(\S)C1(c2ccccn2)CCCS1 (centres undefined)
ED50 (Rattus norvegicus [1]): > 30 mg/kg | inhibition in vivo at 30 mg/kg (Rattus norvegicus [2]): 0% | Protection (Rattus norvegicus [23]): 0%

CN(C)CC/N=C(\S)C1(c2ccccn2)CCCS1 (centres undefined)
ED50 (Rattus norvegicus [1]): > 30 mg/kg | inhibition in vivo at 30 mg/kg (Rattus norvegicus [6]): 0% | Protection (Rattus norvegicus [3]): 16%

NC(=S)C1(c2ccccn2)SCCCS1
ED50 (Rattus norvegicus [1]): 2.8 mg/kg | Protection (Rattus norvegicus [3]): 100%

C/N=C(\S)C1(c2cnccn2)CCCS1 (centres undefined)
ED50 (Rattus norvegicus [1]): > 30 mg/kg | inhibition in vivo at 30 mg/kg (Rattus norvegicus [2]): 38% | Protection (Rattus norvegicus [3]): 100%

NC(=S)C1(c2ccccn2)CCCS1 (centres undefined)
ED50 (Rattus norvegicus [24]): 3.2 mg/kg | Protection (Rattus norvegicus [3]): 100%

Cc1cccc(C2(C(=N)S)CCCS2)n1 (centres undefined)
ED50 (Rattus norvegicus [1]): < 30 mg/kg | inhibition in vivo at 30 mg/kg (Rattus norvegicus [2]): 71% | Protection (Rattus norvegicus [3]): 100%

C/N=C(\S)C1(c2ccncc2)CCCS1 (centres undefined)
ED50 (Rattus norvegicus [1]): ≤ 30 mg/kg | inhibition in vivo at 30 mg/kg (Rattus norvegicus [2]): 53% | Protection (Rattus norvegicus [3]): 83%
